C2C12 statin: suppression of simvastatin myotoxicity | C2C12 myotubes + simvastatin, ATP luminescence, 48 h; scaled: DMSO 0, geranylgeraniol control 100 | rescue of ATP level, % at 7.49 µM | 330,000 tested, 0.78% active | AID 602340;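 active means mean ATP rescue above about 67%, or every replicate alone reaching that limit, limit read from the data, passing the limit was not always enough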;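 further: myotubes were challenged with 10 µM simvastatin during compound exposure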
FN deposition inh: fibronectin deposition inhibition. 350,000 tested, 0.086% active. inhibition, % at 12.6 µM. AH1F fibroblasts, Alexa488-fibronectin deposition fluorescence, overnight;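 active means mean inhibition across replicates of 30% or more, regardless of how many single replicates reach that level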;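 further: positive control wells lacked labelled fibronectin entirely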
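Material – AH1F fibroblast monolayer, labelled fibronectin deposition · Reagent – labelled fibronectin 24 nM · Timing – 1 h adhesion, overnight exposure · Measured by – fluorescence at 485 nm excitation, 525 nm emission · Read-out – inhibition of fibronectin deposition signal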
SIRT5 block: inhibitors of human sirtuin-5 desuccinylase | Purified SirT5, succinyl-peptide AMC, trypsin-coupled fluorescence | inhibition, % at 15 µM | 330,000 tested, 1.1% active | AID 652115; in the data active means inhibition above about 15%
rRNA inh HTS: inhibitors of bacterial rRNA selective over humanized ribosomes. 350,000 tested, 1.6% active. GFP signal change (wild-type ribosome), % (no concentration beside the values). E. coli WT GFP vs humanized-ribosome RFP mutants, fluorescence, 24 h; stronger effect = lower value; DMSO median 0, no signal -100. AID 720706;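 active means significant combined selectivity score with lowered wild-type GFP, culture density cut under 30%, mutant RFP and density less affected; inactive means any of these conditions unmet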
FGF22 binding: shifts melting point of recombinant human FGF22 | Q9HCT0 | recombinant FGF22 thermal shift, SYPRO orange fluorescence; percent of sucrose octasulfate shift, DMSO zero | activity (Tm shift, normalised), % at 9.99 µM | 340,000 tested, 1.5% active | AID 651658;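 active means mean Tm shift, scaled 0 neutral to 100 positive control, at about 1.3% or above, every replicate too, limit read from the data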
E-sel inducer: E-selectin induction on HUVECs; P16581; HUVEC E-selectin immunofluorescence imaging; normalized: neutral wells 0, TNF-alpha wells 100; activation, % at 7.58 µM; 260,000 tested, 0.37% active; AID 686992;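 active means mean E-selectin-positive cell signal at least 10% of the positive control, reached in at least 60% of replicates, without over 20% cell loss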
Target sequence (P16581 whole entry, looked up): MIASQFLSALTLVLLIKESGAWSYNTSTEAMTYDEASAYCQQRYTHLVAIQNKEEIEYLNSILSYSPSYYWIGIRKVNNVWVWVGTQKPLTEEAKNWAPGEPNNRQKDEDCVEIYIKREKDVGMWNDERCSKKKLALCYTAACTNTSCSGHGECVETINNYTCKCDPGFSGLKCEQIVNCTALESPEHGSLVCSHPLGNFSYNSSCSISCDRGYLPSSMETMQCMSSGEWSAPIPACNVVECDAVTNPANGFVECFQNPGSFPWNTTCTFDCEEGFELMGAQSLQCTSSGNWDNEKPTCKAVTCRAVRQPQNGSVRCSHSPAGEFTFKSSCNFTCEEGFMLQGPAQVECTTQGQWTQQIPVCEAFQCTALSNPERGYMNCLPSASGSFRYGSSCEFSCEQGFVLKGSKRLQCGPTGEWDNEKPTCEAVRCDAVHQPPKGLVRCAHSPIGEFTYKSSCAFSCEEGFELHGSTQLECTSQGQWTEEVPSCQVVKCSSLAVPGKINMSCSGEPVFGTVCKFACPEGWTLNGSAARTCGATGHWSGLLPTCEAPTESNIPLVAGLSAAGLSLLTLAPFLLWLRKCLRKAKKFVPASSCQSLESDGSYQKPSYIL
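Material: HUVEC primary endothelial cells; Amount: 3,000 cells per well; Dosing: single concentration; Medium: EGM-2 growth medium on 0.1% gelatin-coated wells; Read-out basis: percent E-selectin-positive cells; Signal: immunofluorescence imaging; Control set: TNF-alpha, DMSO.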
Starred values were filed as active, the others as inactive; . = no result given; ! = a repeat was not active. Only some compounds are listed: those with a hit (about 4% of all), similar ones and a draw of the others.

SMILES	C2C12 statin	FN deposition inh	SIRT5 block	rRNA inh HTS	FGF22 binding	E-sel inducer
Cn1c(N)c(C(=O)COC(=O)C2CCC(C(C)(C)C)CC2)c(=O)n(C)c1=O (centres undefined)	-11	.	.	.	.	.
COc1cccc(NC(=S)Nc2cc(C(=O)O)ccc2N2CC3CC(C2)c2cccc(=O)n2C3)c1 (centres undefined)	.	5	2	14	3.3*	.
O=S(=O)(Nc1ccccc1)c1cccc2nonc12	3	-5	-2	14	40	0
C[C@@H]1CN([C@@H](C)CO)C(=O)CCCn2nncc2CO[C@H]1CN(C)Cc1ccc(Cl)c(Cl)c1	12	-4	16*!	8	0	0
COCC(=O)Nc1ccc2c(c1)[C@H]1C[C@H](CC(=O)NCc3ccc(-c4ccccc4)cc3)O[C@H](CO)[C@H]1O2	1	.	1	-10	-1	0
Cc1noc(C)c1NC(=O)N(C)C[C@H]1Oc2ccc(NC(=O)CCCCCC(=O)Nc3ccccc3N)cc2C(=O)N([C@@H](C)CO)C[C@@H]1C	23	.	.	5	0	-2
CC(=O)c1cccc(NC(=O)CCCSc2ccccc2)c1	1	0	16*	-13	0	0
CCC1(C)Cc2c(C#N)c(SC)nc(N3CCOCC3)c2CO1 (centres undefined)	0	7	-2	-40*	0	0
C[C@H]1[C@@H](Cc2cc(Cl)cc(Cl)c2)N(c2ccccc2)c2ccccc2CN1Cc1ccccc1	.	3	-1	-16	0	1
Cc1ccc(N(Cc2ccc(C(=O)NCC3CCCO3)cc2)S(C)(=O)=O)cc1C (centres undefined)	.	-2	0	4	43*	.
CN(C)c1ccc([C@@H]2[C@@H]([N+](=O)[O-])[C@H]3C=Cc4ccccc4N3[C@H]2C(=O)c2ccc(Cl)cc2)cc1	.	-10	1	-28*	0	.
C[C@H]1CNC(=O)c2c(C(=O)Nc3ccc(CNC(=O)OC(C)(C)C)cc3)ncn21	-1	-2	.	-25*	0	0
Cc1noc(C)c1NC(=O)N[C@@H]1CC[C@@H](CC(=O)Nc2ccc(-c3ccccc3)cc2)O[C@H]1CO	8	-13	-3	-8	0	0
Cn1c(SCC(=O)N/N=C/c2ccco2)nc2ccccc21	-1	-2	0	7	43*	0
CN(CC(=O)Nc1cccc(F)c1)CC(=O)N1CCc2ccccc21	2	-2	-4	-8	0	182*
Cc1ccc(NS(=O)(=O)c2cccc(C(=O)Nc3cccnc3)c2)c(C)c1	-5	-6	2	-45*	0	0
Cc1noc(C)c1S(=O)(=O)Nc1ccc2c(c1)C(=O)N([C@H](C)CO)C[C@H](C)[C@@H](CN(C)C(=O)Nc1ccccc1)OCCCC[C@@H](C)O2	.	1	7	1	0	0
C/C(=N/NC(=O)c1ccc2c(c1)OCO2)c1cccc([N+](=O)[O-])c1	-4	9	-2	14	0	1
O=C(NCCS(=O)(=O)NC1CCCC1)c1ccccc1	24	1	17*	6	0	0
C[C@@H]1CCCCO[C@@H](CN(C)C(=O)Nc2ccccc2)[C@@H](C)CN([C@H](C)CO)C(=O)c2cc(NS(C)(=O)=O)ccc2O1	.	-5	0	-2	0	0
CCCNC(=O)N1[C@@H]2CN(C(=O)c3ccc(F)cc3)c3ccccc3[C@@H]2[C@@H]1CO	3	.	-1	1	0	0
CC(C)NC(=O)N(C)C[C@@H]1Oc2ncc(C#Cc3ccc(F)cc3)cc2C(=O)N([C@H](C)CO)C[C@@H]1C	2	-5	-1	0	-1	0
COc1ccc(CN2CC3(CCN(Cc4ccccn4)CC3)c3c(n(C)c4cc(OC)ccc34)[C@@H]2CO)cc1	.	.	.	-1	.	0
O=C(NCCOc1nc(N2CCCCC2)nc(N2CCOCC2)n1)Nc1ccccc1	-9	.	.	.	.	.
O=C(C[C@H]1CC[C@H](NC(=O)Nc2ccc(F)cc2)[C@@H](CO)O1)NCc1ccccn1	-2	-4	-2	3	0	1
SMILES	C2C12 statin	FN deposition inh	SIRT5 block	rRNA inh HTS	FGF22 binding	E-sel inducer
COCC(=O)N(C)C[C@@H]1Oc2ncc(-c3cccc(OC)c3)cc2C(=O)N([C@H](C)CO)C[C@H]1C	15	.	-1	3	0	0
O=C(CCl)N(c1ccc(Cl)cc1)c1c[nH]c2ccccc12	28	4	-4	-23*	.	.
CC(C)NC(=O)c1cccc(Br)c1	-3	.	28*	2	1	.
O=C(COc1ccc(Cl)cc1Cl)Nc1ccc(CN2CCCCC2)cc1	0	.	112*	-2	0	.
O=C(c1ccccc1)c1cccs1	.	-1	-4	.	43*	.
Cn1cnc(S(=O)(=O)N[C@H]2CC[C@@H](CC(=O)Nc3ccccc3)O[C@@H]2CO)c1	4	-7	34*	3	0	0
Cc1ccc(C(=O)c2ccccc2C(=O)OCC(=O)N2CCCC2)cc1	-2	-28	-1	4	0	0
COc1ccc(S(=O)(=O)N[C@H]2C=C[C@@H](CC(=O)NCCc3ccncc3)O[C@@H]2CO)cc1	0	-6	-1	-2	0	0
CC1CCN(C(=O)C2CCC(=O)N(Cc3ccc(Cl)cc3)C2)CC1 (centres undefined)	8	5	23*	-1	0	0
O=C(CSc1nnc(-c2ccncc2)n1Cc1ccco1)Nc1nc(-c2ccccc2)cs1	98*	-8	.	.	.	.
O=C(O)CC1C(=O)NCCN1Cc1cccs1 (centres undefined)	.	-4	-2	11	0	85*

Compound activity (PubChem BioAssay)
